The list is not random: actives were taken first. Their share in the collection is about 3.5%.
MrgX1 PAM = positive allosteric modulators of MrgX1, primary screen, HEK293 cells, Fluo-4 calcium flux | B-score at 10 µM | 310,000 compounds, 0.63% hits | FDSS; stronger effect = higher value;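 active = plate-corrected calcium response at least 3 library SD above typical, normal starting fluorescence, not activating the receptor alone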;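 also: compound read alongside a low EC10 to EC30 dose of BAM8-22 agonist; peak minus trough fluorescence over baseline measured at the second addition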
Target sequence (Q96LB2 whole entry, looked up): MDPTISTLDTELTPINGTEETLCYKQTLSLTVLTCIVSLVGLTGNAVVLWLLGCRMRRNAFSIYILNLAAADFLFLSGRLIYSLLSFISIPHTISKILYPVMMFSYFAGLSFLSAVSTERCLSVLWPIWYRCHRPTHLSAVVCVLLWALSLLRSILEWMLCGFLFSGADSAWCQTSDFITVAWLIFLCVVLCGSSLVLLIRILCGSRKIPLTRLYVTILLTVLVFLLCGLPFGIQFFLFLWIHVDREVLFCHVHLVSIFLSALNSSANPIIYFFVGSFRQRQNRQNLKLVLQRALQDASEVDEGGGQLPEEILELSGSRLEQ
MrgX1 antag = antagonists of human MrgX1 receptor, primary screen, HEK293 cells, Fluo-4 calcium flux; BAM8-22 antagonism; stronger effect = lower value; B-score at 10 µM; 310,000 compounds, 1.3% hits;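 active = calcium-response B-score plate-corrected more than 3 library SD below zero, starting fluorescence within 5 deviations, no agonist response on first addition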;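 also: peak minus trough fluorescence over baseline after final BAM8-22 challenge near maximal dose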
RGS4 block = RGS4 inhibitors, primary screen, cell-based, HEK293 M3R inducible RGS4, calcium flux. Regulator of G-protein signaling 4 (Homo sapiens), P49798. 310,000 compounds, 0.45% hits. B-score at 10 µM. Fluo-4 calcium flux; stronger effect = higher value; triggered by carbachol at its EC20;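 active = B-score, a plate-corrected calcium signal, over three deviations above library mean, with baseline fluorescence within five deviations of library mean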;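 also: RGS4 expression induced by doxycycline in cells with stable M3 receptor; B-score is computed from the integrated fluorescence ratio over baseline after carbachol; higher B-score means a larger calcium signal and so more RGS4 inhibition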
Target sequence (P49798 whole entry, looked up): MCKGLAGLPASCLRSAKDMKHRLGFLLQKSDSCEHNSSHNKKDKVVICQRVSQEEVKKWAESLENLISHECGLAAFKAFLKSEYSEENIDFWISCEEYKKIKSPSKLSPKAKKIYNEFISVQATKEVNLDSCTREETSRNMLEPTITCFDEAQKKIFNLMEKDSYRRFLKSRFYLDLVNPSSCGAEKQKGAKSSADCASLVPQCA
MrgX1 agonist = agonists of human MrgX1 receptor, primary screen, HEK293 cells, Fluo-4 calcium flux | 310,000 compounds, 0.44% hits | Fluo-4 calcium fluorescence, agonist mode; stronger effect = higher value | Mas-related G-protein coupled receptor member X1 (Homo sapiens), Q96LB2 | B-score at 10 µM;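 active = calcium response B-score plate-corrected fluorescence ratio at least 3 library SD, with starting fluorescence B-score inside 5 SD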
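Test system: Stable human MrgX1 HEK293 cell line | Schedule: Overnight plating before 1 h dye loading | Read-out basis: Baseline-normalised fluorescence change ratio, B-scored | Detection: Kinetic calcium dye fluorescence, Fluo-4 NW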
RGS4 pot = RGS4 potentiators or activators, primary screen, cell-based, HEK293 M3R inducible RGS4, calcium flux; B-score at 10 µM; carbachol calcium flux Fluo4; stronger effect = lower value; AID 463111, 2010; 310,000 compounds, 0.92% hits;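 active = B-score of the integrated calcium signal more than 4 SD below the library mean, with starting fluorescence not abnormally high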;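 also: negative B-score means reduced calcium response which marks RGS4 activation or potentiation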
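test system = M3R-expressing HEK293 line, RGS4 induced by doxycycline | probe or stimulus = carbachol at ECmax as muscarinic agonist stimulus | timing = dye loading 30 min 37 °C, buffer rest 30 min RT | signal = calcium dye Fluo4 fluorescence | evaluation = B score from integrated fluorescence ratio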
RGS4 activ val = reduced carbachol calcium response, RGS4-induced M3R cells, confirmation, RGS4 activator project, cell-based, HEK293 M3R/RGS4 inducible, calcium flux, duplicate; shares compounds with RGS4 pot; carbachol calcium flux Fluo4; inhibition, % at 10 µM; 1,100 compounds, 89% hits;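 active = inhibition above 3 SD of the buffer control wells, cut at about 41% in these data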;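 also: signal is the integrated peak-minus-minimum Fluo4 fluorescence over baseline ratio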
M3R Ca counter = counter-screen for RGS4 activators: effect in non-induced cells | HEK293 M3R non-induced RGS4, Fluo4 calcium flux; after carbachol challenge at its EC90 | 1,100 compounds, 82% hits | shares compounds with RGS4 pot | inhibition, % at 10 µM;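 active = inhibition exceeding 3 SD of buffer-only control wells, cut at about 26% in these data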;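 also: percent drop in integrated peak-minus-baseline over baseline Fluo4 ratio after carbachol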
An asterisk follows results filed as active.

`CC(=O)c1c(C)[nH]c(C(=O)Nc2nc(-c3ccc(Cl)cc3)cs2)c1C` gave MrgX1 PAM inactive, MrgX1 antag inactive, RGS4 block inactive, MrgX1 agonist inactive, RGS4 pot -8.24*, RGS4 activ val 94.0* and M3R Ca counter 91.8*.
Screening N#Cc1nc(-c2ccc(OCc3ccc(Cl)cc3)cc2)oc1N1CCC(C(N)=O)CC1 returned MrgX1 PAM inactive, MrgX1 antag inactive, RGS4 block inactive, MrgX1 agonist inactive and RGS4 pot inactive.
`C=CCN=C1S/C(=C/c2cccc([N+](=O)[O-])c2)C(=O)N1CC=C` gave MrgX1 PAM inactive, MrgX1 antag inactive, RGS4 block inactive, MrgX1 agonist inactive and RGS4 pot inactive.
Screening Cc1ccc(S(=O)(=O)NNC(=S)Nc2cccc(F)c2)cc1 returned MrgX1 PAM inactive, MrgX1 antag inactive, RGS4 block inactive, MrgX1 agonist inactive and RGS4 pot inactive.
For CCOC(=O)C1(CCCc2ccccc2)CCN(Cc2nccn2CC)CC1 the results were MrgX1 PAM inactive, MrgX1 antag inactive, RGS4 block inactive, MrgX1 agonist inactive, RGS4 pot -11.4*, RGS4 activ val 92.0* and M3R Ca counter 83.8*.
Screening COc1cc(O)c(CC=C(C)C)c(O)c1C(=O)CCc1ccc(O)cc1 returned MrgX1 PAM inactive, MrgX1 antag inactive, RGS4 block inactive, MrgX1 agonist inactive, RGS4 pot -9.28*, RGS4 activ val 91.0* and M3R Ca counter 76.3*.
CCCn1c(-c2ccc(F)cc2)n[nH]c1=S was read as MrgX1 PAM inactive, MrgX1 antag inactive, RGS4 block inactive, MrgX1 agonist inactive and RGS4 pot inactive.
`CCn1c(SCC(=O)NC2CCCc3ccccc32)nnc1-c1ccncc1` (configuration not stated) gave MrgX1 PAM inactive, MrgX1 antag inactive, RGS4 block inactive, MrgX1 agonist inactive and RGS4 pot inactive.
For CC(C)(C)NC(=O)COC(=O)c1c2c(nc3ccccc13)CCC2 the results were MrgX1 PAM inactive, MrgX1 antag inactive, RGS4 block inactive, MrgX1 agonist inactive, RGS4 pot -9.55*, RGS4 activ val 43.5* and M3R Ca counter 0.0.
`CCOC(CCn1c(SCC(=O)NC2CCCC2)nc2ccccc2c1=O)OCC` gave MrgX1 PAM inactive, MrgX1 antag inactive, RGS4 block inactive, MrgX1 agonist inactive and RGS4 pot inactive.
For CCOC(=O)C1(CCOc2ccccc2)CCN(Cc2cccn2-c2ncccn2)CC1 the results were MrgX1 PAM inactive, MrgX1 antag inactive, RGS4 block inactive, MrgX1 agonist inactive, RGS4 pot -8.08*, RGS4 activ val 54.0* and M3R Ca counter 83.8*.
Screening CN(Cc1ccccc1O)CC1CCCN(CCc2ccc(Cl)cc2)C1 (configuration not stated) returned MrgX1 PAM inactive, MrgX1 antag inactive, RGS4 block inactive, MrgX1 agonist inactive, RGS4 pot -10.1*, RGS4 activ val 93.5* and M3R Ca counter 73.3*.
Cc1ccc(CCC(=O)NCc2ccccc2)o1 was read as MrgX1 PAM inactive, MrgX1 antag inactive, RGS4 block inactive, MrgX1 agonist inactive, RGS4 pot -7.77*, RGS4 activ val 0.0 and M3R Ca counter 0.0.
`Cc1cc(N/N=C/c2ccccc2)nc(NCc2ccccc2)n1` gave MrgX1 PAM inactive, MrgX1 antag inactive, RGS4 block inactive, MrgX1 agonist inactive and RGS4 pot inactive.
N#Cc1ccccc1Cn1cc(/C=N/Nc2ccc([N+](=O)[O-])cn2)c2ccccc21 was read as MrgX1 PAM inactive, MrgX1 antag -6.2*, RGS4 block inactive, MrgX1 agonist inactive, RGS4 pot -10.9*, RGS4 activ val 78.0* and M3R Ca counter 83.8*.
For COc1ccc(-c2[nH]ncc2CN2CCN(c3ccc(F)cc3)CC2)cc1 the results were MrgX1 PAM inactive, MrgX1 antag inactive, RGS4 block inactive, MrgX1 agonist inactive and RGS4 pot inactive.
For CC(=O)c1ccc(-n2nncc2-c2ccc([N+](=O)[O-])cc2)cc1 the results were MrgX1 PAM inactive, MrgX1 antag inactive, RGS4 block inactive, MrgX1 agonist inactive and RGS4 pot inactive.
For COc1cc(S(=O)(=O)N2CCCC2)c(C)cc1C the results were MrgX1 PAM inactive, MrgX1 antag inactive, RGS4 block inactive, MrgX1 agonist inactive and RGS4 pot inactive.
For Cc1ccc(Nc2nc(N)nc(CN3CCN(Cc4ccc5c(c4)OCO5)CC3)n2)c(C)c1 the results were MrgX1 PAM inactive, MrgX1 antag inactive, RGS4 block inactive, MrgX1 agonist inactive and RGS4 pot inactive.
O=C(OCC(=O)N1CCc2ccccc21)c1c2c(nc3ccccc13)CCCCC2 was read as MrgX1 PAM inactive, MrgX1 antag inactive, RGS4 block inactive, MrgX1 agonist inactive, RGS4 pot -9.38*, RGS4 activ val 83.0* and M3R Ca counter 43.8*.
Screening CCOC(=O)N1CCN(c2ccnc3cc(Cl)ccc23)CC1 returned MrgX1 PAM inactive, MrgX1 antag inactive, RGS4 block inactive, MrgX1 agonist inactive, RGS4 pot -13*, RGS4 activ val 92.0* and M3R Ca counter 94.8*.
Cn1cc(CN2C[C@]3(C)C[C@H]2CC(C)(C)C3)c(-c2ccc3c(c2)OCCO3)n1 was read as MrgX1 PAM inactive, MrgX1 antag inactive, RGS4 block inactive, MrgX1 agonist inactive, RGS4 pot -8.94*, RGS4 activ val 88.0* and M3R Ca counter 46.8*.
O=C(NCCc1ccccc1)C(=O)NCC1CCCN1S(=O)(=O)c1ccccc1 (configuration not stated) was read as MrgX1 PAM inactive, MrgX1 antag inactive, RGS4 block inactive, MrgX1 agonist inactive, RGS4 pot -9.57*, RGS4 activ val 67.5* and M3R Ca counter 26.3*.
Screening O=C(CC(C(=O)O)c1ccc(Cl)cc1)c1ccc(Cl)c(Cl)c1 (configuration not stated) returned MrgX1 PAM inactive, MrgX1 antag inactive, RGS4 block inactive, MrgX1 agonist inactive and RGS4 pot inactive.
Screening CC(=O)Oc1ccc(C(=O)Cc2ccc3ccccc3n2)c(O)c1C returned MrgX1 PAM inactive, MrgX1 antag inactive, RGS4 block inactive, MrgX1 agonist inactive and RGS4 pot inactive.

Bioassay records (PubChem)
